Results from different studies.
Compare with care: the assays were run in different laboratories.
Target: Angiopoietin-1 receptor (TEK, Homo sapiens, UniProt Q02763)

CCCCC(=O)Nc1ccc(-c2ccc3ncn(CCC)c(=O)c3c2)cn1
remaining binding (binding; competition with immobilised ligand; 0.5 µM): 94%

CC#CC(=O)N1CCC[C@H]1c1nc(-c2ccc(C(=O)Nc3ccccn3)cc2)c2c(N)nccn12
inhibition (enzyme activity; inhibitor; 1 µM): 0%

COc1ccc2[nH]c3c4[nH]c5ccc(OC)cc5c4c4c(c3c2c1)C(=O)NC4=O
remaining binding (binding; competition with immobilised ligand; 1 µM): 100%

COc1ccc2oc(-c3ccc4nc(N)oc4c3)c/c(=N\c3ccccc3NC(=O)CCN)c2c1
remaining signal (cell-free assay; 1 µM): 87%

C=CC(=O)N1CCC([C@@H]2CCNc3c(C(N)=O)c(-c4ccc(Oc5ccccc5)cc4)nn32)CC1
inhibition (cell-free assay; 1 µM): 0%

N#Cc1ccc(NC(=O)Nc2ccccc2)cc1
remaining binding (cell-free assay; competition with immobilised ligand; 25 µM): 98%

C#Cc1cnc(Nc2ccnc(CO)c2)nc1Nc1ccccc1S(C)(=O)=NC#N (centres unmarked)
remaining signal (cell-free assay; 1 µM): 46%

C[C@H]1CC[C@H](n2c3cnccc3c3cnc(Nc4ccc5c(n4)CCN(C(=O)CO)C5)nc32)CC1
remaining binding (cell-free assay; competition with immobilised ligand; 1 µM): 92%
